# Mdm2-MdmX inh: human Mdm2/MdmX binding inhibition. AID 485346. SaOS-2 split-luciferase Mdm2/MdmX complementation, luminescence. inhibition, % at 8 µM. O15151+Q00987. hit rate 3% among 330,000;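 active = inhibition of at least 50% at 8 µM in the primary screen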
# MDM2 E3 inh: blocks human Mdm2 ubiquitin ligase activity; Q00987; cell-based MDM2 ubiquitination luciferase reporter, 2 h; 0 = plate control, 100 = twice control, blank-subtracted; signal enhancement, % at 5 µM; hit rate 0.11% among 210,000; AID 1230;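 active = signal enhancement of 30% or more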;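 note: luminescence tracks abundance of the self-degrading MDM2-luciferase fusion protein; higher signal means inhibition of MDM2 E3 ligase activity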
#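 Material: Stable MDM2–luciferase fusion reporter cells | Amount: 2000 cells seeded into each well | Dosing: One concentration, 5 µM, with 0.2% DMSO | Incubation: 4 h cell settling then 2 h compound exposure, 37 °C | Measured by: Luciferase luminescence | Read-out basis: % enhancement relative to plate controls after blank subtraction | Benchmarks: Control and blank well means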
# B2AR ag: human beta-2 adrenergic receptor agonism by FAP; P07550; Am2.2-beta2AR cells, FAP receptor internalization, flow cytometry; response, % (test concentration not listed); hit rate 0.43% among 340,000; AID 504454;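 active = response above a set limit, near 3 SD of response in nonfluorescent compounds, cut at about 42% in these data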
# Target sequence (P07550 whole entry, looked up): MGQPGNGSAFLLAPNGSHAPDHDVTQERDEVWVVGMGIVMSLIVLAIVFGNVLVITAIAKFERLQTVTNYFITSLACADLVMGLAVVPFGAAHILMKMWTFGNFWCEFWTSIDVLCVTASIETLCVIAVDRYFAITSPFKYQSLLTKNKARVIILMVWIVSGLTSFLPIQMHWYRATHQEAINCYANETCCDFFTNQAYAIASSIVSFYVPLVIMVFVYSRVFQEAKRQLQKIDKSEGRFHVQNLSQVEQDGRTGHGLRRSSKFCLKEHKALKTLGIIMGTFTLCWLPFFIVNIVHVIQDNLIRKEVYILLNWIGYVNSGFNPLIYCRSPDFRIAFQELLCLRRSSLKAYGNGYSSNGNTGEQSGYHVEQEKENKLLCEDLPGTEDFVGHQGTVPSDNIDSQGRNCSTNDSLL
# Dynein transport: blocks dynein driven cargo transport along microtubules | 3617.4 mouse cells, GR-EGFP nuclear translocation imaging; test concentration mostly 20 µM; stimulated with dexamethasone, 1 µM; active compounds read low | z-score, hits read low | hit rate 0.47% among 220,000 | AID 1381;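 active = plate z-score of nuclear minus cytoplasmic receptor signal below a set negative limit, without overly bright fluorescence or cell loss, cut at about -3.5 in these data, passing the limit was not always enough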;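 note: z-score of nuclear minus cytoplasmic ring GR-EGFP intensity difference per well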
#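 Buffer or medium: Induction medium lacking tetracycline, stripped serum | Also added: Dexamethasone agonist, 1.0 µM final, for 30 min | Timing: 48 h induction, 1 h compound, 30 min dex at 37 °C | Detection: Formaldehyde fixation, Hoechst nuclear stain, 10x automated fluorescence imaging | Measure: Nuclear versus cytoplasmic GR-EGFP signal, averaged per well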
# XBP1 UPR activ: adaptive UPR (XBP1) activation | AID 463104 | activation, % at 20 µM | hit rate 0.33% among 330,000 | CHO-XBP1 luciferase reporter, IRE1-XBP1 UPR activation, luminescence; percent of tunicamycin response, DMSO as zero;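 active = versus positive control, 20 µM dose yields 30% or more activation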;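 note: 100% = tunicamycin at 10 µg/mL and 0% = DMSO only wells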
#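 assay system = CHO-XBP1 luciferase reporter cells | amount = 1000 cells/well | buffer or medium = F12 plus 10% FBS | compound dosing = single point, 20 µM final compound, 1% DMSO | incubation = 16-18 h cell attachment at 37 °C, then 6 h compound exposure | detection = Steady-Glo luminescence read | controls = tunicamycin 10 µg/mL and vehicle-only wells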
# UPR CHOP act: activators of apoptotic arm of unfolded protein response (CHOP); CHO-CHOP luciferase reporter, UPR activation, luminescence; percent of tunicamycin response over DMSO baseline; activation, % at 10 µM; hit rate 0.34% among 330,000;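 active = at 10 µM dose, activation of 40% or more, normalized to positive control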;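 note: 100% = tunicamycin at 10 µg/mL and 0% = DMSO alone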
#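 Assay system: CHO-CHOP cells, stable luciferase reporter of PERK-eIF2a-CHOP signalling / Buffer or medium: F12 plus 10% serum / Compound dosing: one dose, 10 µM in 0.5% DMSO / Times: 6 h compound treatment, 37 °C / Technique: luciferase luminescence / Read-out: % reporter activation, DMSO baseline versus tunicamycin full activation / Benchmarks: tunicamycin and DMSO controls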
# Mdm2 MdmX conf: human Mdm2/MdmX binding inhibition, confirmed. luminescent assay. inhibition, % at 8 µM. shares compounds with Mdm2-MdmX inh. hit rate 55% among 10,000; in the data active = inhibition above about 40%
# Full FLuc ctr: counter-screen for Mdm2/MdmX inhibitors: full-length luciferase | inhibition, % at 8 µM | SaOS-2 full-length luciferase counterscreen, luminescence | AID 504607 | shares compounds with Mdm2-MdmX inh | hit rate 77% among 6,200;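 active = mean inhibition at 8 µM reaching about 37%, which flags the compound as non-specific, limit read from the data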;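 note: p53-null SaOS-2 cells with luciferase driven by a doxycycline-inducible promoter; compound on cells about two nights before reading with doxycycline added after day one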
# An asterisk follows results filed as active; x = not tested or not shown. Rows were chosen to be rich in hits. Some 3.7% of all compounds tested hit in one or more screens of this group.
SMILES,Mdm2-MdmX inh,MDM2 E3 inh,B2AR ag,Dynein transport,XBP1 UPR activ,UPR CHOP act,Mdm2 MdmX conf,Full FLuc ctr
O=C(NCC1CCCO1)c1ccc(N2CCCCC2)c([N+](=O)[O-])c1 (centres undefined),0,x,-7,x,0,2,x,x
Clc1ccccc1Cn1nnc2ccccc21,36,x,6,x,-1,1,x,x
O=[N+]([O-])c1c(Nc2cccc(O)c2)cc(Cl)c2nonc12,100*,x,-488,x,-13,-12,100*,51*
COc1ccc(C(CCN2CCCCC2)c2c(OC)cc(OC)c3c(-c4ccccc4)cc(=O)oc23)cc1 (centres undefined),94*,-2,31,-3.1,18,3,40,x
Cc1ccc(N2C(=O)CC(Sc3nc4ccccc4o3)C2=O)cc1Cl (centres undefined),89*,-19,9,-0.0024,-7,29,8,x
c1cc2c(cc1C1CCCCC1)c1c3n2CCN=C3CCC1,53*,6,15,2.1,1,1,23,x
COc1ccc(-c2cc(C(F)(F)F)nc(SCC(N)=O)n2)cc1,-6,-14,5,-0.63,-2,-1,x,x
O=C(NN=C(c1ccccc1)c1ccccn1)c1ccccc1,91*,x,0,x,-1,19,58*,27
COc1cc2sc(-c3ccccc3OC)c(-c3ccc(OCCN4CCCCC4)cc3)c2cc1OC,100*,x,39,x,24,7,43*,56*
C[C@@H](C(=O)CC(=O)OC(C)(C)C)[C@@H](O)c1ccccc1,9,x,2,x,0,1,x,x
Cc1cc(C)c(S(=O)(=O)N2CCCCC2CCNC(=O)C(=O)NC2CC2)c(C)c1 (centres undefined),92*,x,-3,x,-2,-2,94*,25
COC(=O)C1=C(C)N(Cc2ccccc2)C(=NCC(C)C)N[C@H]1c1ccccc1,30,x,x,x,2,1,x,x
CCOCCCNC(=O)c1ccc(Cn2c(=S)[nH]c3c([nH]c4ccc(OC)cc43)c2=O)cc1,-21,-16,6,-0.29,3,-2,x,x
Cc1cc2oc(=O)c(CC(=O)O)c(C)c2c2occ(C(C)(C)C)c12,-2,x,3,x,0,3,x,x
Cc1cc(/C=C2\SC(=S)NC2=O)c(C)n1-c1cccc(O)c1,23,-23,-5,-0.15,-1,3,x,x
O=c1[nH]n(-c2cccc3cccnc23)c(=O)c2ccccc12,2,-11,6,-0.83,2,1,x,x
Cc1c(O)cccc1C(=O)N[C@@H](CSc1ccccc1)[C@H](O)CN1C[C@H]2CCCC[C@H]2C[C@H]1C(=O)NC(C)(C)C,56*,x,-11,x,4,14,18,x
COc1ccc(NC(=O)c2cc3ccccc3o2)cc1S(=O)(=O)N1CCCCC1,34,x,8,x,-6,0,x,x
O=C1C(Cc2ccccc2)NC(=S)N1Cc1ccccc1 (centres undefined),4,-2,11,-0.75,-4,1,x,x
CC(=O)Nc1ccc(-c2cc(C(=O)O)c3ccccc3n2)cc1,7,-18,19,-0.081,-4,-1,x,x
COc1cccc(-c2sc3ccc(OC)cc3c2-c2ccc(OCCN(C)C)cc2)c1,99*,x,23,x,25,3,30,x
O=C(CCCN1C(=O)/C(=C\c2ccccc2)SC1=S)Nc1ccc(O)cc1,99*,-8,1,-0.94,-1,1,100*,33
COc1ccc(CCNC(=O)c2cc3c(=O)n4ccccc4nc3n(CCCN3CCOCC3)c2=N)cc1,54*,x,13,x,-6,-3,13,x
COc1cc(-c2cc3nc4ccccc4n3c(N)c2C#N)cc(OC)c1OC,77*,x,15,-0.75,2,5,64*,93*
CCCCCc1cc(=O)oc2c(C(CCN3CCCC(C)C3)c3ccc(N(C)C)cc3)c(OC)cc(OC)c12 (centres undefined),96*,-1,17,-1.3,22,20,27,x
SMILES,Mdm2-MdmX inh,MDM2 E3 inh,B2AR ag,Dynein transport,XBP1 UPR activ,UPR CHOP act,Mdm2 MdmX conf,Full FLuc ctr
O=C1[C@@H](Oc2ccccc2)[C@@H](c2ccccc2)N1c1ccccc1,1,x,-1,x,1,0,x,x
O=C(Cc1ccc(S(=O)(=O)N2CCOCC2)s1)NCCOc1ccccc1,-7,x,-3,x,-1,2,x,x
Cc1onc(-c2ccccc2)c1C(=O)Nc1ncc([N+](=O)[O-])s1,73*,x,17,x,-8,3,38,59*
Cc1cc(Cl)ccc1NC(=O)CCC(=O)N/N=C/c1cc([N+](=O)[O-])ccc1O,62*,-5,23,1.2,-2,-1,17,x
C[C@H](NC(=O)C1CC(=O)N(c2ccc3c(c2)OCCO3)C1)C(=O)N1CCCCC1 (some centres undefined),3,x,-1,x,0,2,x,x
COc1ccccc1NCC(O)Cn1c2ccccc2c2ccccc21 (centres undefined),24,-8,2,-0.49,0,-1,x,x
CCOC(=O)[C@H]1[C@H]2COc3ccc(C)cc3[C@@H]2N2C(=O)c3ccc(C)cc3NC(=O)[C@@]12C,15,x,-6,x,-2,2,x,x
Cc1ccc(-c2oc3ccccc3c(=O)c2O)cc1,84*,-2,-2,0.4,6,6,51*,25
COC(=O)[C@@]1(C)[C@H]2C(=O)N(Cc3ccccc3)C(=O)[C@H]2[C@H]2CN=C(SCc3ccc(Cl)cc3)N21,97*,x,-4,x,1,5,100*,56*
COC(=O)[C@]1(CC(C)C)N[C@H](c2ccc(-c3ccc(Cl)c(Cl)c3)cc2)[C@@H]2C(=O)N(C)C(=O)[C@@H]21,57*,x,-6,x,-3,0,28,x
Cc1ccc(NC(=S)NC(=O)c2cncc(Br)c2)cc1Cl,18,x,-3,x,3,2,x,x

# From PubChem
